Assay outcomes: PubChem BioAssay, Johns Hopkins Ion Channel Center
Shown are actives, neighbours in structure and some others; about 3% of the full set was active somewhere.
Kir21 inh = blocks the mouse Kir2.1 inward-rectifier potassium channel. P35561. HEK293-Kir2.1, FluxOR thallium flux fluorescence; active compounds read low. B-score at 10 µM. 310,000 compounds, 0.85% hits. AID 1672;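 active means fluorescence ratio B-score at or below minus 3 SD of library scores, with starting-brightness B-score within 2 SD, cut at about -4.2 in these data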;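 further: channel flux triggered by added potassium and thallium sulfate stimulus; B-score of peak minus minimum fluorescence over baseline after thallium stimulus; more negative B-score means stronger Kir2.1 block with less thallium influx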
TRPC6 inh = inhibitors of mouse TRPC6 channel | Q61143 | HEK293-TRPC6, membrane potential dye, ACh-evoked depolarization; active compounds read low | B-score at 10 µM | 310,000 compounds, 1.1% hits;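 active means B-score under library mean minus 3 SD, initial fluorescence not abnormally high, positive integrated signal ratio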;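 further: B-score derived from integrated fluorescence ratio over the kinetic read; more negative B-score means stronger inhibition of depolarization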
TRPC4 agonist = activators of mouse TRPC4 channel. AID 2237. Q9QUQ5. 310,000 compounds, 0.49% hits. B-score at 10 µM. HEK293 TRPC4beta/mu-opioid, Fluo4 calcium fluorescence; active compounds read high;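 active means B-score above 5 SD of library B-scores, and initial fluorescence ratio not above library mean plus 5 SD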;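 further: positive B-score marks a calcium rise read as TRPC4 activation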
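System: HEK293 cells stably co-expressing mouse TRPC4beta and mu-opioid receptor; Schedule: Fluo4 dye loading 45 min at room temperature, 110 s recording; Detection: Fluo4 fluorescence, kinetic; Evaluation: B-scored integrated calcium fluorescence ratio; Controls: buffer (low) and maximal DAMGO (high).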
TRPC6 act = activators of mouse TRPC6 channel. Q61143. HEK293-TRPC6 membrane potential dye fluorescence; active compounds read high. B-score at 10 µM. 310,000 compounds, 0.13% hits. AID 2550;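 active means B-score of the integrated fluorescence ratio above library mean plus 3 SD, and starting fluorescence ratio within library mean plus 5 SD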;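 further: higher score means more depolarization so channel activation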
TRPC4 inh = blocks the mouse TRPC4 cation channel. Q9QUQ5. HEK293 TRPC4beta/mu-opioid, DAMGO-evoked Fluo4 calcium flux; active compounds read low. B-score at 10 µM. 300,000 compounds, 0.39% hits. AID 2247;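 active means B-score over 3 SD under the library average, no early fluorescence shift, positive overall ratio signal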
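Material: HEK293 cells with stable TRPC4beta plus mu-opioid receptor expression; probe or stimulus: DAMGO in two steps, submaximal then maximal; technique: Fluo4 calcium fluorescence by kinetic imaging, 5 s 1 Hz baseline; measure: integrated fluorescence ratio relative to baseline, converted to per-well B score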
TRPC4 potent = TRPC4 (mouse) allosteric potentiation | Q9QUQ5 | HEK293 TRPC4beta/mu-opioid, DAMGO EC20, Fluo-4 Ca2+ flux; active compounds read high | B-score at 10 µM | 310,000 compounds, 0.42% hits;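 active means B-score of calcium response area above 5 SD of library B-scores, with initial fluorescence ratio within 5 SD of library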;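 further: B-score of integrated fluorescence ratio over time as area under calcium response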
* marks the source's active call; other numbers are inactive results; i = inactive.

SMILES	Kir21 inh	TRPC6 inh	TRPC4 agonist	TRPC6 act	TRPC4 inh	TRPC4 potent
CC1CCN(C(=O)C2CCC(=O)N(Cc3ccc(Cl)cc3)C2)CC1 (stereo unspecified)	0.89	i	i	i	i	i
Cc1cccc(-n2c(SC(C)C(=O)O)nc3sc4c(c3c2=O)CCCC4)c1 (stereo unspecified)	1.7	i	i	i	i	i
CCC1CCCCN1Cc1nc2c(c(=O)n(C)c(=O)n2C)n1Cc1ccccc1 (stereo unspecified)	-3.3	i	i	i	-6*	i
C=CCOc1ccccc1CN(C(=O)CCl)c1ccc2c(c1)OCO2	-4.2*	i	i	i	i	i
Cc1ccsc1C(=O)NC1CCCN(Cc2ccc(Cl)cc2)C1 (stereo unspecified)	-1.9	i	75*	i	i	i
CCOC(=O)c1c(C)nc2ccccc2c1-c1ccccc1	-5.9*	i	i	i	i	i
COC(=O)c1ccc(C2C(C(=O)c3ccco3)=C(O)C(=O)N2CC2CCCO2)cc1 (stereo unspecified)	-1.6	i	i	i	i	i
Cc1ccc(NC(=O)C2C3CCC(O3)C2C(=O)O)cc1Cl (stereo unspecified)	-0.68	i	i	i	i	i
CCN(c1ccccc1)S(=O)(=O)c1ccc(C(=O)N(CCCN(C)C)c2nc3cc4c(cc3s2)OCO4)cc1	0.46	i	168*	i	i	i
CN(C)c1ccc(-c2sc(Nc3ccccc3)n[n+]2-c2ccc(F)cc2)cc1	-6.7	i	222*	i	i	i
O=C(CSc1nccn1-c1ccc(Cl)cc1)N1CCCc2ccccc21	-9.3*	i	i	i	i	i
Cc1cc(-c2ccc(C)c(S(=O)(=O)N3CCN(c4ccccn4)CC3)c2)on1	0.36	i	i	i	i	40*
Cc1c(C(=O)c2ccc(Cl)cc2[N+](=O)[O-])c2ccccn2c1CCC#N	-0.75	i	i	i	i	14*
O=C1CCC(=O)N1c1ccc(NC2CCN(Cc3ccccc3)CC2)c([N+](=O)[O-])c1	-1	i	83*	i	i	i
Cc1ccc2c(c1)N(C(=O)CCC(=O)Nc1ccccc1Cl)CC(C)O2 (stereo unspecified)	-1.7	i	i	i	-8*	i
CNc1nc(-c2ccccc2)cc(C)c1S(C)(=O)=O	-0.34	i	i	i	i	i
C=CCNCCCOc1ccc(Cl)cc1Br	-1.8	i	i	i	i	16*
O=S(=O)(c1ccc(S(=O)(=O)N2CCN(C/C=C/c3ccccc3)CC2)cc1)N1CCCC1	0.73	i	i	i	i	i
Cc1c(C)n(C)c2ccc(C(=O)NCCCN3CCCC3)cc12	-0.38	i	i	i	i	i
O=C(Nc1ccc(Oc2cccnc2)cc1)C1CCN(Cc2ccccc2)CC1	-3.5	i	i	i	i	i
CCN(CC)CCN(Cc1cc2ccc(C)cc2[nH]c1=O)C(=S)Nc1ccccc1C(=O)OC	-1.1	i	i	i	-6*	i
Cc1c(Cl)cccc1NC(=S)NCCc1ccccn1	-0.18	i	60*	i	i	i
COc1ccc(NC(C)=O)cc1NC(=O)c1ccc(C#N)cc1	2.9	i	i	i	i	i
O=c1[nH]c(CSc2ncnc3sc(-c4ccccc4)cc23)nc2ccccc12	-1.1	i	i	i	i	i
CCOc1cc(/C=N/NS(=O)(=O)c2ccccc2)ccc1OS(=O)(=O)c1ccc(C)cc1	-3.2	i	i	i	i	i
COc1ccc(Cl)c2sc(N(CCN(C)C)C(=O)CCS(=O)(=O)c3ccc(C)cc3)nc12	-1.2	i	i	i	i	23*
COc1cc(/C=C/C(=O)OCC(=O)NC(=O)NC(C)C)ccc1O	1.5	i	i	i	i	i
COc1ccc(OCCOC(=O)CNS(=O)(=O)c2ccc(SC)c([N+](=O)[O-])c2)cc1	1.7	i	i	i	i	i
CCOc1cc(CNCc2cccs2)ccc1OCC(=O)NC(C)(C)C	-2.6	i	i	i	-6*	i
